Only some compounds are listed: those with a hit (about 2% of all), similar ones and a draw of the others.
HNF4A DNA FP: change in binding of human HNF4 alpha to DNA. AID 1224865. P41235. actives 0.3% (n = 360,000). activity change, % at 10 µM. HNF4a-FITC DNA binding, fluorescence polarization, 1 h; in the data active = activity change above about 30%, passing the limit was not always enough
Target sequence (P41235 whole entry, looked up): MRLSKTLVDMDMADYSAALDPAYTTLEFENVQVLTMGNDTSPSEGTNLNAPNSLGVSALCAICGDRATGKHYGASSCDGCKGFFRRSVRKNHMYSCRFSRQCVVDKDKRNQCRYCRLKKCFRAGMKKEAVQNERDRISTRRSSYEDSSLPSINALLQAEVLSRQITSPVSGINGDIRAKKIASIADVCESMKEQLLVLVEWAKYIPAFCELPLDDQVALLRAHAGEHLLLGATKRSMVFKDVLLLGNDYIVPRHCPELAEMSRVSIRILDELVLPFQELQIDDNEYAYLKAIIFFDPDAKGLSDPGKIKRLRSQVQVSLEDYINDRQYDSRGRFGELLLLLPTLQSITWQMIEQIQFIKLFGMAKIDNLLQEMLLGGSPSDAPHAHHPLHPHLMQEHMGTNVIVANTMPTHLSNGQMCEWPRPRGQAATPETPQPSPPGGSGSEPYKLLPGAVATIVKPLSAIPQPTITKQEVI
Rpn11 block: inhibitors of human proteasome Rpn11 | human 26S proteasome, Ub4-pepOG fluorescence polarization; 20S core pre-blocked with epoxomicin | actives 0.59% (n = 360,000) | AID 588493 | inhibition, % at 20 µM;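 active = inhibition at 20 µM, scaled to each plate's controls, above about 33%, limit read from the data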
ATG4B inh: blocks human ATG4B protease cleavage of LC3 substrate. Q9Y4P1. ATG4B cleavage of LC3-PLA2, NBD-HPC fluorescence, 1 h. inhibition, % at 8.33 µM. actives 0.51% (n = 340,000); in the data active = inhibition above about 40%
TPT1 inh: blocks Candida albicans tRNA 2'-phosphotransferase. recombinant caTPT1, FP RNA substrate dephosphorylation. inhibition, % at 5 µM. actives 0.81% (n = 300,000);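 active = inhibition above the mean of all tested compounds plus 3 SD, set per screening campaign, cut at about 24% in these data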
SENP1 inh: inhibitors of human SENP1 SUMO protease catalytic domain | Q9P0U3 | recombinant SENP1 catalytic domain, CyPet-SUMO1-YPet FRET cleavage | inhibition, % at 10 µM | actives 0.21% (n = 360,000);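 active = inhibition at least 30% at 10 µM, raw YFP signal under a set limit, fluorescence ratio 0.5 to 1.5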
Target sequence (Q9P0U3 419-644 limits assumed): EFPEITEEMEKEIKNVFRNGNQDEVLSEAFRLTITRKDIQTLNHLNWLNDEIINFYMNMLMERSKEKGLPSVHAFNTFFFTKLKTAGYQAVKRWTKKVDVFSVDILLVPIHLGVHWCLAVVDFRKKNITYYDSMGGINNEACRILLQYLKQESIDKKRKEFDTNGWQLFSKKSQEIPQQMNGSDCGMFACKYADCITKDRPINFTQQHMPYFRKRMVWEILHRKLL
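Material: hSENP1 catalytic domain, recombinant; medium: Tris pH 8 with BME, BSA, NP40 and catalase; compound: single concentration of 10 µM compound, 0.5% DMSO final; technique: FRET read of cyan and yellow fluorescence; timing: 50 min enzyme reaction, room temperature, light-protected; reagent: SFCypet-SUMO1-SFYpet substrate at 25 nM; control set: no-enzyme low, enzyme-DMSO high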
CSN deneddyl inh: blocks human CSN-mediated cullin deneddylation; AID 651999; actives 0.38% (n = 360,000); inhibition, % at 12.5 µM; Purified CSN, SCF-Nedd8-OG deneddylation, fluorescence polarization;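 active = pattern-corrected inhibition above about 35%, with an unprinted fluorescence ratio check between 0.5 and 1.5, limit read from the data, passing the limit was not always enough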
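Assay system: purified human Csn5 enzyme expressed in HEK293T cells; measure: % inhibition; also added: SCFSkp2-Nedd8OG substrate at 10 nM final; technique: fluorescence polarization; times: reaction 90 min, room temperature; medium: Tris buffer pH 7.5, NaCl, DTT, Tween-20, trehalose, ovalbumin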
SENP1 inh conf: SENP1 (human) inhibition, single concentration confirmation; inhibition, % at 10 µM; recombinant SENP1, CyPet-SUMO1-YPet FRET cleavage; actives 34% (n = 520); shares compounds with SENP1 inh; in the data active = inhibition mostly above about 35%, no sharp cut-off; inactive = mostly below about 32%
SENP1 kin conf: SENP1 (human) inhibition, kinetic confirmation; shares compounds with SENP1 inh; recombinant SENP1, CyPet-SUMO1-YPet FRET kinetic cleavage; inhibition, % at 10 µM; actives 26% (n = 520); AID 651690; in the data active = inhibition mostly above about 32%, no sharp cut-off; inactive = mostly below about 29%
Each line names hits and unclear results; the compound was inactive in the other large screens (follow-up assays come after a bar, where shown).

CCOC(=O)NC(=O)CSc1nc(C)cc(C(F)(F)F)c1C#N	SENP1 inh 39 | SENP1 inh conf inactive | SENP1 kin conf inactive
Nc1c(-c2ccc(C(F)(F)F)cc2)nc2ncccn12	SENP1 inh 53 (no result: Rpn11 block, ATG4B inh, TPT1 inh) | SENP1 inh conf inactive | SENP1 kin conf inactive
CCCN(CCC)Cc1cc(=O)oc2cc(C)c(Cl)cc12	none (no result: ATG4B inh, TPT1 inh)
CCn1c(C)nc2cc(C(=O)N/N=C/c3ccc(N4CCOCC4)cc3)ccc21	SENP1 inh 35 | SENP1 inh conf inactive | SENP1 kin conf inactive
CCOc1cc(/C=C(\C#N)C(=O)Nc2ccccn2)ccc1O	none
O=C1N[C@H]2CC=C[C@H]2Nc2ccccc21	none (no result: TPT1 inh)
O=C(CCN1CCCO1)N1CCCC(Nc2cccc(F)c2)C1 (stereo not given)	none (no result: ATG4B inh, TPT1 inh)
O=C1CCCN1CCCNc1nc(NCc2ccccc2)nc2ccsc12	none (no result: ATG4B inh, TPT1 inh)
CSc1ccc(CCCCCCOC(=O)C(C)(C)C)cc1	none (no result: TPT1 inh)
CCCc1c(C(=O)N/N=C(\C)c2ccc(CC(C)C)cc2)nnn1-c1nonc1N	none (no result: ATG4B inh, TPT1 inh)
O=C(Cn1c(O)c(/C=C2\C=Nc3ccccc32)sc1=O)Nc1ccc2c(c1)OCO2	SENP1 inh 46 | SENP1 inh conf inactive | SENP1 kin conf inactive
COc1ccc(NC(=O)c2ccc(COc3ccc(C)cc3)o2)cc1	none
CC(C(=O)Nc1ccc(S(=O)(=O)N2CCCC2)cc1)N1CCCC(C(N)=O)C1 (stereo not given)	none (no result: TPT1 inh)
CN(C)c1nc(-c2ccc([N+](=O)[O-])cc2)cs1	SENP1 inh 46 | SENP1 inh conf inactive | SENP1 kin conf inactive
O=C(c1ccc(OC2CCN(Cc3ccccc3C(F)(F)F)CC2)cc1)N1CCCCC1	none
COCc1nnc(NC(=O)c2ccc(OC)cc2OC)s1	SENP1 inh 48 | SENP1 inh conf inactive | SENP1 kin conf inactive
O=S(=O)(N/N=C/c1ccc(N2CCOCC2)cc1)c1ccccc1	SENP1 inh 37 | SENP1 inh conf inactive | SENP1 kin conf inactive
O=[N+]([O-])c1ccc(N2CCN(Cc3ccccc3)CC2)nc1	none
Cc1coc(NC(=O)CSc2nc(-c3ccncc3)cc(C(F)(F)F)c2C#N)n1	SENP1 inh 66 | SENP1 inh conf 45 | SENP1 kin conf 28
CS(=O)(=O)NN1C(=O)c2ccccc2NC1c1cccc(O)c1 (stereo not given)	none
COc1ccc(Nc2nnc(SCc3cc(=O)n4ccsc4n3)s2)cc1	SENP1 inh 31 | SENP1 inh conf 37 | SENP1 kin conf inactive
NC(=O)CCC(C(=O)O)N1C(=O)c2ccc(O)cc2C1=O (stereo not given)	SENP1 inh 44 | SENP1 inh conf 37 | SENP1 kin conf inactive
C/C(=N\NC(=O)c1ccc(C)cc1C)c1ccc2c(c1)Nc1ccccc1S2	SENP1 inh 61 | SENP1 inh conf inactive | SENP1 kin conf inactive
O=c1cc(CSc2nnc(Nc3ccccc3F)s2)nc2sccn12	none
Fc1ccccc1-c1nc(-c2ccncc2)no1	none
COc1ccc(C)cc1N(CC(=O)N1CCCCCC1)S(C)(=O)=O	none
COc1ccc(Cl)cc1C(=O)NNC(=O)CNC(=O)c1ccc(C)s1	none (no result: TPT1 inh)
N#C/C(=C\c1cc2ccccc2nc1N1CCCCC1)C(N)=O	SENP1 inh 43 | SENP1 inh conf 36 | SENP1 kin conf inactive
O=S(=O)(N/N=C/c1ccc(OC2CSC2)cc1)c1ccccc1	none
CCOc1cc(/C=N/NC(=O)c2ccc(CN3CCOCC3)cc2)ccc1OC	none
N#CCSc1ccccc1NC(=O)COC(=O)Cc1c[nH]c2ccccc12	SENP1 inh 43 (no result: TPT1 inh) | SENP1 inh conf inactive | SENP1 kin conf inactive
N#Cc1cc2c(nc1SCC(=O)Nc1sc3c(c1C#N)CCC3)CCCC2	none
C=CCNc1nc(-c2ccc([N+](=O)[O-])cc2)cs1	SENP1 inh 50 | SENP1 inh conf inactive | SENP1 kin conf inactive
CSc1c(C#N)c(N)nc2sc(C(=O)c3ccccc3)c(N)c12	SENP1 inh 65 | SENP1 inh conf 57 | SENP1 kin conf 40
CC(NS(=O)(=O)c1ccc2c(c1)oc(=O)n2C)c1ccccc1 (stereo not given)	SENP1 inh 34 (not shown: Rpn11 block) | SENP1 inh conf inactive | SENP1 kin conf inactive
O=C(Nc1ccccc1C(=O)O)c1cccc(NC(=O)c2ccccc2Br)c1	none
Cc1sc2ncn(CC(=O)NCCCC(=O)N3CCCCC3)c(=O)c2c1C	none
c1ccc(NC2=Nc3cccc4cccc2c34)cc1	SENP1 inh 74 | SENP1 inh conf 43 | SENP1 kin conf inactive
Cc1ccccc1C[n+]1cccc2ccccc21	SENP1 inh 34 | SENP1 inh conf inactive | SENP1 kin conf inactive
COc1ccc(/C=N/n2cnc3c([nH]c4ccc(C)cc43)c2=O)cc1CN1CCCC1	none
O=C(Nc1nc2c(F)cccc2s1)C1CC1	none
O=C(N/N=C\c1c(O)ccc2ccccc12)c1ccc(O)cc1	none
Cc1cc(C)c2c(c1)/C(=N\N=c1\sc3ccccc3n1C)C(=O)N2	SENP1 inh 37 | SENP1 inh conf inactive | SENP1 kin conf inactive
COc1ccc(C(=O)N[C@H](C(=O)NCCCSc2ccccc2)C(C)C)cc1	none (no result: TPT1 inh)
CCN1C(=O)c2cccc3c(NC(=O)C4CCCCC4)ccc1c23	SENP1 inh 40 | SENP1 inh conf inactive | SENP1 kin conf 30
CC(OC(=O)CSCC(=O)Nc1ccc(Cl)cc1)C(=O)N(C)Cc1ccccc1 (stereo not given)	none (no result: TPT1 inh)
Cc1[nH]c(=S)c(C#N)c(-c2ccccc2)c1C(=O)Nc1ccccc1	SENP1 inh 55 | SENP1 inh conf inactive | SENP1 kin conf inactive
Nc1nc(N=Nc2ccc(O)cc2)cc(=O)[nH]1	SENP1 inh 72 (no result: ATG4B inh, TPT1 inh) | SENP1 inh conf 65 | SENP1 kin conf 44
O=C1Nc2cccnc2N(C(=O)CCl)c2ccccc21	none
CC(C)(C)OC(=O)N1CCC[C@H]1C(=O)NCc1ccc(F)cc1F	none (no result: Rpn11 block, ATG4B inh, TPT1 inh)
O=C1NC(=S)SC1=Cc1ccccc1Cl	none (no result: TPT1 inh)
CC(=O)Oc1ccc(/C=C/c2nc3ccccc3c(=O)o2)cc1	SENP1 inh 52 | SENP1 inh conf inactive | SENP1 kin conf inactive
Cc1ccc(Nc2nc(Cl)nc3ncn(C)c23)c(C)c1	none (no result: TPT1 inh)
O=C(N/N=C/c1ccc(N2CCOCC2)cc1)c1ccc(O)cc1	SENP1 inh 34 | SENP1 inh conf inactive | SENP1 kin conf inactive
CCCCn1nnnc1C(c1cc2ccccc2o1)N1CCN(C/C=C/c2ccccc2)CC1 (stereo not given)	none (no result: ATG4B inh, TPT1 inh)

From PubChem
